The source made the active and inactive calls. The calls are words filed in the database; no cut-off is given here.
Columns and labels:
[1] = Inhibition of Aspergillus nidulans FcyB expressed in germinating conidiospores of UapA, UapC, AzgA, FurD, FurA, FcyB, CntA transporter deficient Aspergillus nidulans assessed as suppression of [2,8 3H]-adenine uptake after 1 min by scintillation counting method
Procedure, shortened: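 In germinating conidiospores of a Δ7 strain expressing only FcyB (uapA promoter), 0.5 μM ³H-adenine uptake was measured over 1 min against varying analogue concentrations. Ki was derived from IC50 by Cheng–Prusoff, Ki = IC50/(1+[S]/Km), with [S] as the fixed radiolabelled substrate concentration. Values are averages of at least three independent experiments with three replicates per concentration point.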

Aspergillus nidulans [2] = assay: Inhibition of Aspergillus nidulans FcyB expressed in germinating conidiospores of UapA, UapC, AzgA, FurD, FurA, FcyB, CntA transporter deficient Aspergillus nidulans assessed as suppression of [2,8 3H]-hypoxanthine uptake at 0.5 mM after 1 min by scintillation counting method
Procedure, shortened: (§1)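 Competition uptake in germinating conidiospores of a Δ7 strain carrying single-copy fcyB driven by the uapA promoter, selected by pabA1 complementation. 0.5 μM ³H-substrate (adenine for line 1, hypoxanthine for line 3) was added together with a 1000-fold excess (500 μM) of analogue. Uptake was stopped after 1 min by freezing, immediate centrifugation and washing. Three experiments, each in triplicate.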

Aspergillus nidulans [3] = assay: Inhibition of Aspergillus nidulans FcyB expressed in germinating conidiospores of UapA, UapC, AzgA, FurD, FurA, FcyB, CntA transporter deficient Aspergillus nidulans assessed as [2,8 3H]-adenine uptake at 0.5 mM after 1 min by scintillation counting method relative to control; design: scale not given: the % may be the effect or the level left; procedure, shortened: as §1

SMILES	Ki [1]	inhibition (Aspergillus nidulans [2])	Activity (Aspergillus nidulans [3])
CC(C)n1cnc2c(NCc3ccccc3)nccc21	5 µM	Active	< 10%
CN1CCN(c2nccc3c2ncn3C2CCCC2)CC1	38 µM	Active	< 10%

Now from value to compound:

Ki [1]	inhibition (Aspergillus nidulans [2])	Activity (Aspergillus nidulans [3])	SMILES
21 µM	Active	< 10%	c1ccc(CNc2nccc3c2ncn3C2CCCC2)cc1
18 µM	Active	< 10%	Nc1nccc2c1ncn2C1CCCC1
95 µM	Active	< 10%	CN(C)CCNc1nccc2c1ncn2C1CCCC1
72 µM	Active	< 10%	CC(C)n1cnc2c(NCCN(C)C)nccc21

— ChEMBL document CHEMBL3856282, “Design and synthesis of purine analogues as highly specific ligands for FcyB, a ubiquitous fungal nucleobase transporter” (Bioorg Med Chem, 2016)
